From PubChem
In the library only some 1.4% were active in any assay of this set; here they are far more common.
CDK5 p35 inh: inhibitors of human CDK5/p35 kinase, primary screen, biochemical, single concentration; Cyclin-dependent kinase 5 (Homo sapiens) + Cyclin-dependent kinase 5 activator 1 (Homo …; Recombinant CDK5/p35, ADP-Glo luminescence, 60 min; inhibition, % at 10 µM; 330,000 compounds, 0.01% hits; AID 488839, 2010;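 active = highest replicate inhibition of at least 50% and at least 75% of replicates reaching 50%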;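 note: plate controls were DMSO neutral control for no effect and GW8510 at 10 µM for full effect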
STK33 kinase inh: inhibitors of purified STK33 kinase, primary screen, biochemical, ADP-Glo luminescence, homogeneous, cell-free. MBP phosphorylation. inhibition, % at 10 µM. Serine/threonine-protein kinase 33 (Homo sapiens), Q9BYT3. AID 2661, 2010. 320,000 compounds, 0.073% hits;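 active = inhibition at or above 25%, using the most active replicate where run in duplicate; inactive = inhibition below 25%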
HIV Env fusion: inhibitors of HIV-1 Env-driven cell-cell fusion, primary screen, HeLa-JRFL effector, CEM21 target cells, luciferase; inhibition, % at 12.3 µM; 360,000 compounds, 1.1% hits;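 active = mean replicate inhibition score of at least 50 and every replicate individually at or above 50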;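 note: 0% = plate neutral controls and 100% = maraviroc near 300 nM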
GSK3A inh: blockers of GSK3A enzyme activity – biochemical, luminescence, cell-free homogeneous, HTS, primary screen; Glycogen synthase kinase-3 alpha (Homo sapiens), P49840; GSK-3 alpha kinase, ADP-Glo luminescence, 60 min; inhibition, % at 10 µM; 320,000 compounds, 0.1% hits;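 active = more than half of replicates show inhibition above 20%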;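 note: GST-tagged GSK-3 alpha with peptide substrate and 25 µM ATP; 0% = DMSO neutral wells and 100% = GW8510 positive control wells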
INS-1E GSIS act: GLuc luminescence reporter in INS-1E cells, primary screen for activators of glucose-dependent secretion of insulin; AID 743287, 2014; 370,000 compounds, 0.61% hits; INS-1E GLuc reporter insulin secretion, 2-3 h; activation, % at 16.6 µM;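 active = lowest replicate activation of at least 40%, so every replicate reaches that level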;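 note: 0% = median of neutral control wells and 100% = median of IBMX positive control wells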
GSK3B inh: human GSK3beta kinase inhibitors, primary screen, biochemical, cell-free homogeneous, HTS | Glycogen synthase kinase-3 beta (Homo sapiens), P49841 | 300,000 compounds, 0.038% hits | activity score (negative = inhibition), % at 10 µM | GST-GSK3beta kinase, ADP-Glo luminescence, 60 min; active compounds read low;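 active = more than half of replicate wells score below -50%, meaning over 50% inhibition versus plate controls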;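 note: 0% = median DMSO wells and -100% = median GW8510 positive control wells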
Target sequence (P49841 whole entry, looked up): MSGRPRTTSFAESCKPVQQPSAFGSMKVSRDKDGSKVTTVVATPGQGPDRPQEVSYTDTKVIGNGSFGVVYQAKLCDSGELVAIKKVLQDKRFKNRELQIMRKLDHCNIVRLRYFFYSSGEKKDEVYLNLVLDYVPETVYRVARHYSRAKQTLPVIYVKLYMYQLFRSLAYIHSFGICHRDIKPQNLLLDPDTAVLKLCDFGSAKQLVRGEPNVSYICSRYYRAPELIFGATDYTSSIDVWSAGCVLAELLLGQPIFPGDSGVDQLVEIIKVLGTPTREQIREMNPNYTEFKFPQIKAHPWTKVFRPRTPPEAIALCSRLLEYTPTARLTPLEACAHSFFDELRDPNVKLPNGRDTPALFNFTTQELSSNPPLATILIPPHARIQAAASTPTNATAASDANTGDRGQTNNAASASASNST
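Test system – GST-tagged human GSK3beta kinase, cell-free · Incubation – 60 min enzyme reaction, room temperature · Signal – ADP-Glo luminescence · Also added – peptide substrate and ATP at 25 µM · Controls – DMSO neutral wells and GW8510 at 20 µM as positive · Buffer or medium – Tris/MgCl2 kinase buffer · Measure – Luminescence-derived activity versus plate DMSO and GW8510 wells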
* hit, by the source's call; [ ] = remark or other dose.

Screening CC(C)(c1ccccc1)c1ccc(OCC(O)CNC2CCN(Cc3ccccc3)CC2)cc1 (configuration not stated) returned CDK5 p35 inh 0, STK33 kinase inh 0, HIV Env fusion 27, GSK3A inh 3, INS-1E GSIS act 666* and GSK3B inh -7.
`CNc1nc2c(c(=O)n(C)c(=O)n2C)n1Cc1ccccc1` gave CDK5 p35 inh 0, STK33 kinase inh -1, HIV Env fusion 69*, GSK3A inh -1 and GSK3B inh 4.
For COC(=O)[C@H](Cc1ccccc1)NC(=O)Cn1cnc(C(=O)Nc2ccc(C)c(C)c2)n1 the results were CDK5 p35 inh 0, HIV Env fusion 69* and INS-1E GSIS act 1.
`CC(C)NCC(=O)Nc1c2c(nc3ccccc13)CCC2` gave CDK5 p35 inh 3, STK33 kinase inh 15, HIV Env fusion -4, GSK3A inh 11 and GSK3B inh -1.
`CC(C)NC(=O)[C@@]1(C)c2ccccc2C(=O)N(Cc2cc(C(F)(F)F)cc(C(F)(F)F)c2)[C@H]1c1ccc(CO)cc1` gave HIV Env fusion -24[16.7 µM].
CN1C(=O)c2cc(NC(=O)c3cscn3)ccc2OC[C@@H]2O[C@H](CC(=O)NCc3ccc(Cl)c(Cl)c3)CC[C@H]21 was read as HIV Env fusion 58*[16.7 µM] and INS-1E GSIS act -4.
`C[C@@H]1CN([C@@H](C)CO)C(=O)c2cc(NC(=O)Nc3cccc4ccccc34)ccc2O[C@@H](C)CCCCO[C@H]1CN(C)C(=O)c1ccccc1` gave HIV Env fusion 61*[16.7 µM] and INS-1E GSIS act 13.
CC[C@@H]1CC=CC[C@@H](C)Oc2ccccc2C(=O)N(C)[C@H](Cc2ccccc2)C(=O)N1 (mixture of isomers) was read as INS-1E GSIS act 4.
Screening C[C@@H]1CN([C@H](C)CO)S(=O)(=O)c2ccc(C#CC3CC3)cc2O[C@H]1CN(C)C(=O)c1cnccn1 returned HIV Env fusion 5[16.7 µM] and INS-1E GSIS act 1.
Screening CCCCn1c(CN(C)Cc2ccccc2)nc2c1c(=O)n(C)c(=O)n2C returned CDK5 p35 inh -2, STK33 kinase inh -1, HIV Env fusion 72*, GSK3A inh 3 and GSK3B inh 4.
CNC[C@H]1Oc2c(N)cccc2C(=O)N(C)C[C@H]1C was read as INS-1E GSIS act 9.
Screening COc1ccc(CCNC(=O)c2cnc3scc(C)n3c2=O)cc1OC returned CDK5 p35 inh 0, STK33 kinase inh -3, HIV Env fusion 36, GSK3A inh 0, INS-1E GSIS act 61* and GSK3B inh 4.
CCN(CC)CCn1c(=N)n(CC(O)COc2ccccc2)c2ccccc21 (configuration not stated) was read as CDK5 p35 inh 0, STK33 kinase inh 1, HIV Env fusion 14, GSK3A inh 2, INS-1E GSIS act 51* and GSK3B inh -1.
Cc1ccc(S(=O)(=O)N(C)C[C@@H]2Oc3cc(-c4cccc(F)c4)ccc3S(=O)(=O)N([C@@H](C)CO)C[C@@H]2C)cc1 was read as HIV Env fusion 31[16.7 µM] and INS-1E GSIS act 3.
COc1ccc(Br)cc1C(=O)Nc1cccc(C)c1 was read as CDK5 p35 inh 1, STK33 kinase inh -1, GSK3A inh 4, INS-1E GSIS act 51* and GSK3B inh 2.
Screening CCCCN1C(=O)C(O)(c2ccccc2)c2cc(Br)ccc21 (configuration not stated) returned CDK5 p35 inh 1, STK33 kinase inh -1, HIV Env fusion 85*, GSK3A inh -3, INS-1E GSIS act -34 and GSK3B inh -2.
CO[C@@H]1CN(C)C(=O)c2ccc(NC(=O)C3CCC3)cc2OC[C@@H](C)N(CC2CCCCC2)C[C@H]1C was read as INS-1E GSIS act -20.
`COc1ccc(CC(N)c2csc(NC(=O)Nc3ccccc3Oc3ccccc3)n2)cc1` (configuration not stated) gave HIV Env fusion 100* and INS-1E GSIS act 11.
For NC(=O)NCC#Cc1ccc2c(c1)[C@]1(C(=O)N2)[C@H](c2ccccc2OCCO)N2[C@H](c3ccccc3)[C@H](c3ccccc3)OC(=O)[C@H]2[C@@H]1C(=O)N1CCN(c2ncccn2)CC1 the results were HIV Env fusion -4[16.7 µM].
For CCCC#Cc1cnc2c(c1)C(=O)N([C@@H](C)CO)C[C@@H](C)[C@@H](CN(C)C(=O)CCN1CCCCC1)O2 the results were INS-1E GSIS act -1.
Screening O=C(C1CCCC1)N1CC[C@@H]2[C@H](CO)Nc3ccc(C4=CCCCC4)cc3[C@@H]21 returned HIV Env fusion 45[16.7 µM] and INS-1E GSIS act 3.
Screening CCOc1cccc(-c2csc(C3COc4ccccc4O3)n2)c1 (configuration not stated) returned CDK5 p35 inh 1, STK33 kinase inh -1, HIV Env fusion -8, GSK3A inh 2, INS-1E GSIS act 126* and GSK3B inh -3.
Screening C[C@H](CO)N1C[C@H](C)[C@@H](CN(C)C(=O)[C@H](C)c2ccccc2)OCc2ccccc2-c2c(n(C)c3ccccc23)C1=O returned INS-1E GSIS act -21.
`Cc1ccc(COC(=O)c2cc(S(=O)(=O)N3CCCCC3)ccc2N2CCOCC2)cc1` gave CDK5 p35 inh 2, STK33 kinase inh 0, HIV Env fusion 76*, GSK3A inh -1, INS-1E GSIS act -5 and GSK3B inh -2.
Screening CN(C)C(=O)C[C@H]1C[C@@H]2c3cc(NS(=O)(=O)c4ccc(F)cc4)ccc3O[C@@H]2[C@H](CO)O1 returned HIV Env fusion 13[16.7 µM] and INS-1E GSIS act -1.
C[C@@H]1CN([C@H](C)CO)C(=O)c2ccccc2-c2ccccc2CO[C@@H]1CN(C)S(C)(=O)=O was read as HIV Env fusion -8[16.7 µM] and INS-1E GSIS act 11.
For Cc1cccc(N(C(=O)C(F)(F)F)C(C(=O)NC2CCCCC2)c2cccs2)c1 (configuration not stated) the results were CDK5 p35 inh -3, STK33 kinase inh 0, GSK3A inh 4, INS-1E GSIS act -1 and GSK3B inh -22.
